The sample as a whole holds a higher share of hits than the screen did.
IDH1 R132H inh: inhibitors of IDH1 R132H reductase, primary screen, biochemical, plate reader, single point. diaphorase/resazurin fluorescence, 60 min. Isocitrate dehydrogenase [NADP] cytoplasmic (Homo sapiens), O75874. AID 624101, 2012. actives 0.18% (n = 70,000). inhibition, % at 10 µM; in the data active means inhibition above about 34%; inconclusive means no clear call, values can overlap the other calls; inactive means below about 11%
Pf Dd2 growth: P. falciparum Dd2 growth inhibitors, primary screen, SYBR Green fluorescence, single dose replicates; activity change, % at 10 µM; 72 h; stronger effect = lower value; AID 1159554, 2015; actives 2.3% (n = 94,000); in the data active means activity change below about -80%; inconclusive means no clear call, values can overlap the other calls
KDM4C inh: inhibitors of GASC-1 (KDM4C) histone demethylase, primary screen, biochemical, single concentration HTS; inhibition, % at 12.5 µM; actives 0.15% (n = 96,000); GST-KDM4C 2-372, H3K9me3 peptide, LANCE TR-FRET;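 active means mean replicate inhibition above about 25%, with at least 55% of replicates also reaching it, limit read from the data, passing the limit was not always enough; inconclusive means only one of those two conditions met; inactive means neither condition met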
Target sequence (Q9H3R0 2-372 limits assumed): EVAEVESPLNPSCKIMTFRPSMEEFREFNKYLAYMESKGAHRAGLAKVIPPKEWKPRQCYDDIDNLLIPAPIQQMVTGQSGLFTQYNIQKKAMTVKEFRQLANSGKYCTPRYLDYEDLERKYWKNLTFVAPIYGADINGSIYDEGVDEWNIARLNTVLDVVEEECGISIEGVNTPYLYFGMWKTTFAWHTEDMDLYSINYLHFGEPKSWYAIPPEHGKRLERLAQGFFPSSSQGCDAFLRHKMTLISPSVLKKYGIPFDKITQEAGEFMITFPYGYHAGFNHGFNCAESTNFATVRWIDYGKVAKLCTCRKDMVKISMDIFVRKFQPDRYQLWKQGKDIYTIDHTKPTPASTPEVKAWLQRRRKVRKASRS
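System – N-terminal GST-fused human GASC-1 (KDM4C) fragment, residues 2-372 · Input – enzyme final amount 10 nM · Technique – LANCE TR-FRET, Eu antibody, ULight-streptavidin, EDTA, ex 340 nm, em 618/671 nm · Medium – HEPES buffer, pH 7.5, plus ascorbate · Incubation – enzyme reaction 30 min, then detection 60 min, both room temperature · Reagent – H3K9me3 peptide with Fe(II)/2OG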
Hits are given with their value; i = inactive; ? = inconclusive; nt = no result shown; ! = a repeat was not active.

SMILES	IDH1 R132H inh	Pf Dd2 growth	KDM4C inh
O=C(Nc1ccccc1F)N1[C@@H]2CNc3ccccc3[C@@H]2[C@@H]1CO	nt	i	i
CCC(=O)N1C[C@H](O)COC[C@@H]2O[C@H](CC(=O)NCc3ccccc3Cl)CC[C@H]21	nt	i	i
O=C(CSc1nnc(-c2ccco2)n1-c1ccccc1)Nc1ccnc2ccccc12	i	nt	nt
C[C@@H]1CN([C@@H](C)CO)C(=O)c2cccc(NS(=O)(=O)c3cn(C)cn3)c2O[C@@H]1CN(C)Cc1ccc(Oc2ccccc2)cc1	i	i	i
CC(=O)N(C)C[C@@H]1Oc2ncc(-c3ccc(C#N)cc3)cc2C(=O)N([C@H](C)CO)C[C@H]1C	i	i	i
C[C@@H]1CN([C@@H](C)CO)C(=O)c2cccc(NS(=O)(=O)c3ccc(Cl)cc3)c2O[C@H]1CN(C)Cc1ccc(C(=O)Nc2ccccc2N)cc1	nt	i	i
C[C@@H]1CN([C@H](C)CO)C(=O)c2cc(NC(=O)C3CCCCC3)ccc2O[C@@H](C)CCCCO[C@@H]1CN(C)S(=O)(=O)c1ccc(Cl)cc1	i	-85.6	i
C[C@@H]1CCCCO[C@H](CN(C)Cc2ccccc2)[C@H](C)CN([C@@H](C)CO)C(=O)c2cc(NC(=O)c3ccccc3)ccc2O1	nt	i	i
CCNC(=O)C[C@H]1CC[C@H]2[C@H](COc3ccc(NC(=O)NC(C)C)cc3C(=O)N2C)O1	nt	i	i
CCC(=O)Nc1ccc2c(c1)C(=O)N(C)C[C@@H](OC)[C@H](C)CN(C(=O)c1ccccn1)[C@@H](C)CO2	i	i	i
CCCC(=O)Nc1ccc2c(c1)OC[C@H](C)N(S(=O)(=O)c1cn(C)cn1)C[C@H](C)[C@@H](OC)CN(C)C2=O	nt	i	i
O=C(C[C@@H]1CC[C@@H]2[C@H](COC[C@@H](O)CN2C(=O)Nc2ccc(Cl)c(Cl)c2)O1)NC1CCC1	nt	nt	i
C[C@@H]1CN([C@H](C)CO)C(=O)c2cc(NC(=O)C3CCCCC3)ccc2O[C@@H](C)CCCCO[C@H]1CN(C)Cc1ccncc1	i	i	i
C[C@H]1CN([C@@H](C)CO)C(=O)Cc2cc(NC(=O)Nc3ccc4c(c3)OCO4)ccc2O[C@@H]1CN(C)Cc1ccc(Cl)c(Cl)c1	i	i	i
COc1ccccc1CNC(=O)C[C@H]1CC[C@H]2[C@@H](COC[C@@H](O)CN2C(=O)Nc2ccc(F)cc2)O1	nt	i	i
COc1cccc(S(=O)(=O)N2CCC3(CC2)CN[C@H](CO)c2[nH]c4cc(OC)ccc4c23)c1	nt	-87.8	i
C[C@@H]1CN([C@H](C)CO)C(=O)c2cc(NC(=O)Nc3cccc4ccccc34)ccc2O[C@@H](C)CCCCO[C@@H]1CN(C)S(=O)(=O)c1cccs1	nt	-88.4	i
COc1ccccc1S(=O)(=O)N[C@@H]1C=C[C@@H](CC(=O)N2CCCCC2)O[C@@H]1CO	i	i	i
CCCC#Cc1ccc2c(c1)O[C@@H](CN(C)Cc1ccncc1)[C@H](C)CN([C@@H](C)CO)S2(=O)=O	i	-87	i
C[C@@H]1CN([C@@H](C)CO)C(=O)c2cc(NS(=O)(=O)c3ccc(F)cc3)ccc2O[C@@H](C)CCCCO[C@H]1CN(C)C(=O)Nc1cccc2ccccc12	i	-86	i
COc1ccc(NC(=O)Nc2ccc3c(c2)[C@@H]2C[C@H](CC(=O)N[C@@H](C)c4ccccc4)O[C@H](CO)[C@@H]2O3)cc1	nt	-87	i
C[C@@H]1CN([C@@H](C)CO)C(=O)c2c(c3ccccc3n2C)-c2ccccc2CO[C@H]1CN(C)S(=O)(=O)c1cccc(F)c1	nt	i	i
CN1CCN(C(=O)C[C@H]2C[C@H]3c4cc(NC(=O)Nc5ccc(C(F)(F)F)cc5)ccc4O[C@H]3[C@H](CO)O2)CC1	i	i	i
COc1ccc(NC(=O)c2ccc(Cn3cc(Br)cn3)cc2)cc1OC	i	nt	nt
COc1ccc(NC(=O)N(C)C[C@@H]2Oc3ccc(NC(=O)Nc4ccccc4)cc3CC(=O)N([C@@H](C)CO)C[C@H]2C)cc1	58.6	i	i
Cc1noc(C)c1S(=O)(=O)Nc1cccc2c1O[C@H](CN(C)Cc1ccc(Oc3ccccc3)cc1)[C@H](C)CN([C@@H](C)CO)C2=O	i	i	i
COc1ccc(CN(C)C[C@@H]2OCCCC[C@@H](C)Oc3ccc(NC(=O)Nc4cccc5ccccc45)cc3C(=O)N([C@H](C)CO)C[C@@H]2C)cc1	nt	i	i
Cc1noc(C)c1S(=O)(=O)N(C)C[C@H]1Oc2ccc(NS(=O)(=O)c3ccccc3)cc2CC(=O)N([C@H](C)CO)C[C@@H]1C	i	i	45.1

Screens from PubChem.
